IC50 and viability data for 13 molecules are collected here from ChEMBL document CHEMBL1138546, “Synthesis and antimalarial activity of hydroxyethylpiperazine derivatives” (Eur J Med Chem, 2009).

One series concerns Plasmodium falciparum. Briefly: Antimalarial activity after 24 hrs against chloroquine-resistant Plasmodium falciparum W2 by [3H]hypoxanthine uptake. Format: functional, organism-based. The procedure, abridged:
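P. falciparum cultured in human O+ erythrocytes, 5% hematocrit, RPMI 1640 plus 10% human plasma. Sorbitol-synchronized trophozoites set at 2% parasitaemia, 2.5% hematocrit with ethanol-dissolved compounds at various concentrations in hypoxanthine-free RPMI 1640; chloroquine reference in each run. Growth read by [³H]-hypoxanthine incorporation; IC50 versus drug-free controls from curve fitting of dose-response data.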

A short description of series [1]: Cytotoxicity against mouse J774 cells assessed as cell viability at 0.1 ug/ml after 24 hrs by MTT assay. The note with it: read-out: Activity. Type of series: cell-based. The procedure, abridged: (§1)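 Murine J774 monocyte/macrophages seeded at 2×10^6 cells/well, left 1 h at 37 °C, 5% CO2 in RPMI 1640 with 10% fetal bovine serum, 2 mM L-glutamine, 25 µg/ml gentamicin, pH 7.4. Adherent cells exposed to compounds (0.1–100 µg/ml) for 20 h, then MTT (5 mg/ml) added for 4 h. Formazan dissolved in DMSO, absorbance read at 540 nm. Result given as percent viability.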

Series [2] is described as follows: Cytotoxicity against mouse J774 cells assessed as cell viability at 1 ug/ml after 24 hrs by MTT assay. Type of series: cell-based. The note with it: read-out: Activity. The procedure, abridged:
as §1

Series [3] can be described thus: Cytotoxicity against mouse J774 cells assessed as cell viability at 10 ug/ml after 24 hrs by MTT assay. Format: cell-based. The note with it: read-out: Activity. The procedure, abridged:
as §1

Series [4] can be described thus: Cytotoxicity against mouse J774 cells assessed as cell viability at 100 ug/ml after 24 hrs by MTT assay. The note with it: read-out: Activity. Type of series: cell-based. A digest of the protocol:
as §1

Values after ≈ are worked out from the molar mass of the structure shown.

`CC(C)(C)OC(=O)N[C@@H](Cc1ccccc1)[C@H](O)CN1CCN(Cc2ccc(F)cc2)CC1` gave an IC50 in the series with Plasmodium falciparum of 7.5 µg/mL (≈ 16.4 µM). Besides, the viability at 24 h, 0.1 ug/ml in series [1] came out at 100%. The viability at 24 h, 1 ug/ml in series [2] turned out to be 100%. Further, in series [3], the viability at 24 h, 10 ug/ml turned out to be 99%. For the same molecule, the viability at 24 h, 100 ug/ml in series [4] amounted to 90%.

Consider `CC(C)(C)OC(=O)N[C@@H](Cc1ccccc1)[C@H](O)CN1CCN(Cc2ccc3c(c2)OCO3)CC1`, for which the IC50 in the series with Plasmodium falciparum is 5.1 µg/mL (≈ 10.5 µM). In addition, the viability at 24 h, 0.1 ug/ml in series [1] was found to be 100%. For the same molecule, the viability at 24 h, 1 ug/ml in series [2] is 98%. For the same molecule, in series [3], the viability at 24 h, 10 ug/ml came to 100%. In addition, in series [4], the viability at 24 h, 100 ug/ml is 82%.

Consider `CC(C)(C)OC(=O)N[C@@H](Cc1ccccc1)[C@H](O)CN1CCN(Cc2ccc(N)cc2)CC1`, for which the IC50 with Plasmodium falciparum worked out at 15.8 µg/mL (≈ 34.8 µM). Further, the viability at 24 h, 0.1 ug/ml in series [1] came out at 100%. Besides, the viability at 24 h, 1 ug/ml in series [2] came out at 98%. Also, the viability at 24 h, 10 ug/ml in series [3] amounted to 98%. In addition, the viability at 24 h, 100 ug/ml in series [4] is 85%.

In the series with Plasmodium falciparum, `COc1ccc(CN2CCN(C[C@@H](O)[C@H](Cc3ccccc3)NC(=O)OC(C)(C)C)CC2)cc1` had a 50% inhibitory concentration (IC50) of 6.2 µg/mL (≈ 13.2 µM). In addition, the viability at 24 h, 0.1 ug/ml in series [1] turned out to be 100%. Further, the viability at 24 h, 1 ug/ml in series [2] was 100%. Also, in series [3], the viability at 24 h, 10 ug/ml was 100%. Further, the viability at 24 h, 100 ug/ml in series [4] stood at 85%.

On to `CC(C)(C)OC(=O)N[C@@H](Cc1ccccc1)[C@H](O)CN1CCNCC1`, for which the IC50 with Plasmodium falciparum was above 50 µg/mL. Moreover, the viability at 24 h, 0.1 ug/ml in series [1] came to 100%. The viability at 24 h, 1 ug/ml in series [2] stood at 100%. Besides, the viability at 24 h, 10 ug/ml in series [3] is 100%. Moreover, the viability at 24 h, 100 ug/ml in series [4] came out at 65%.

In the series with Plasmodium falciparum, `CC(C)(C)OC(=O)N[C@@H](Cc1ccccc1)[C@H](O)CN1CCN(Cc2ccc([N+](=O)[O-])cc2)CC1` yielded an IC50 of 23.5 µg/mL (≈ 48.5 µM). In addition, the viability at 24 h, 0.1 ug/ml in series [1] worked out at 100%. Besides, the viability at 24 h, 1 ug/ml in series [2] worked out at 100%. Further, the viability at 24 h, 10 ug/ml in series [3] came out at 98%. Besides, in series [4], the viability at 24 h, 100 ug/ml was found to be 81%.

In turn, `CC(C)(C)OC(=O)N[C@@H](Cc1ccccc1)[C@H](O)CN1CCN(c2ccccc2)CC1` came in with a half-maximal inhibitory concentration (IC50) in the series with Plasmodium falciparum above 50 µg/mL. Also, in series [1], the viability at 24 h, 0.1 ug/ml was determined as 100%. Besides, the viability at 24 h, 1 ug/ml in series [2] came out at 95%. Besides, the viability at 24 h, 10 ug/ml in series [3] is 94%. Besides, in series [4], the viability at 24 h, 100 ug/ml is 58%.

`CC(C)(C)OC(=O)N[C@@H](Cc1ccccc1)[C@H](O)CN1CCN(Cc2ccccc2)CC1` displayed an IC50 with Plasmodium falciparum of 14.9 µg/mL (≈ 33.9 µM). In addition, the viability at 24 h, 0.1 ug/ml in series [1] worked out at 95%. For the same molecule, the viability at 24 h, 1 ug/ml in series [2] worked out at 100%. In addition, the viability at 24 h, 10 ug/ml in series [3] turned out to be 100%. Also, the viability at 24 h, 100 ug/ml in series [4] was 100%.

On to `CC(C)(C)OC(=O)N[C@@H](Cc1ccccc1)[C@H](O)CN1CCN(Cc2ccc(Cl)cc2)CC1`, for which, in the series with Plasmodium falciparum, the IC50 is 7.7 µg/mL (≈ 16.2 µM). The viability at 24 h, 0.1 ug/ml in series [1] was found to be 100%. The viability at 24 h, 1 ug/ml in series [2] stood at 100%. Also, the viability at 24 h, 10 ug/ml in series [3] stood at 100%. Further, the viability at 24 h, 100 ug/ml in series [4] was found to be 88%.

In the series on Plasmodium falciparum, `CN1CCN(C[C@@H](O)[C@H](Cc2ccccc2)NC(=O)OC(C)(C)C)CC1` displayed a half-inhibitory concentration (IC50) above 50 µg/mL. Moreover, the viability at 24 h, 0.1 ug/ml in series [1] came out at 94%. Further, the viability at 24 h, 1 ug/ml in series [2] is 100%. In addition, the viability at 24 h, 10 ug/ml in series [3] is 100%. For the same molecule, the viability at 24 h, 100 ug/ml in series [4] is 100%.

As for `COc1ccc(CN2CCN(C[C@@H](O)[C@H](Cc3ccccc3)NC(=O)OC(C)(C)C)CC2)cc1OC`, the IC50 with Plasmodium falciparum turned out to be 7 µg/mL (≈ 14 µM). In series [1], the viability at 24 h, 0.1 ug/ml turned out to be 100%. Besides, the viability at 24 h, 1 ug/ml in series [2] stood at 100%. Also, the viability at 24 h, 10 ug/ml in series [3] was 100%. The viability at 24 h, 100 ug/ml in series [4] is 83%.

As to `Cc1cccc(C)c1OCC(=O)N[C@@H](Cc1ccccc1)[C@@H](O)C[C@H](Cc1ccccc1)NC(=O)[C@H](C(C)C)N1CCCNC1=O` [LOPINAVIR], in the series with Plasmodium falciparum, the midpoint of inhibition, the IC50, lay at 1.7 µg/mL (≈ 2.7 µM).

For `CC(C)(C)NC(=O)[C@@H]1C[C@@H]2CCCC[C@@H]2CN1C[C@@H](O)[C@H](Cc1ccccc1)NC(=O)[C@H](CC(N)=O)NC(=O)c1ccc2ccccc2n1` [SAQUINAVIR], the IC50 with Plasmodium falciparum was 7 µg/mL (≈ 10.4 µM).
